Converted amounts (≈) assume the structure as drawn.
Tests used:
[1] = system: Candida albicans; test: Antifungal activity against Candida albicans 7535 after 24 hrs by two-fold serial dilution method; type: functional; settings: Candida albicans, 7535, 24 h
[2] = system: Escherichia coli; test: Ratio of MBC to MIC for Escherichia coli KCTC 1924; type: functional
Procedure, shortened: (§1)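 The ratio divides MBC by MIC for the same strain. MIC comes from two-fold broth microdilution in Mueller-Hinton broth (about 10^5 CFU/mL, 37 °C, 24 h, absorbance at 630 nm). MBC comes from subculturing 5 µL from clear wells onto Mueller-Hinton agar for another 24 h at 37 °C, taken as the lowest concentration with no colonies.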

[3] = system: Staphylococcus aureus; test: Antibacterial activity against Staphylococcus aureus RN4220 after 24 hrs by two-fold serial dilution method; type: functional; settings: RN4220, 24 h
Procedure, shortened: (§2)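 Broth microdilution MIC. Bacteria grown to mid-log phase in Mueller-Hinton broth, diluted 1000-fold, about 10^5 CFU/mL. Compounds from DMSO stocks, two-fold serial dilution from a final 64 µg/mL. Incubation at 37 °C for 24 h. Growth read as absorbance at 630 nm on a microplate reader. Run in triplicate.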

[4] = system: Streptococcus mutans; test: Antibacterial activity against Streptococcus mutans 3065 after 24 hrs by two-fold serial dilution method; type: functional; settings: Streptococcus mutans, 3065, 24 h
Procedure, shortened: (§3)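 Strains grown to mid-log phase in Mueller-Hinton broth, then diluted 1000-fold in the same broth to about 10^5 CFU/mL. Compounds were made up as DMSO stocks and two-fold serially diluted from a final top concentration of 64 µg/mL. Incubation was 37 °C for 24 h. Growth was read as absorbance at 630 nm on a microplate reader. MIC assays were run in triplicate.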

[5] = system: Staphylococcus aureus; test: Antibacterial activity against methicillin-resistant Staphylococcus aureus CCARM 3506 after 24 hrs by two-fold serial dilution method; type: functional; settings: CCARM 3506, 24 h; procedure, shortened: as §2
[6] = system: Pseudomonas aeruginosa; test: Antibacterial activity against Pseudomonas aeruginosa 2004 after 24 hrs by two-fold serial dilution method; type: functional; settings: Pseudomonas aeruginosa, 2004, 24 h; procedure, shortened: as §3
[7] = system: Staphylococcus aureus; test: Antibacterial activity against methicillin-resistant Staphylococcus aureus CCARM 3167 after 24 hrs by two-fold serial dilution method; type: functional; settings: CCARM 3167, 24 h; procedure, shortened: as §2
[8] = system: Escherichia coli; test: Antibacterial activity against Escherichia coli KCTC 1924 after 24 hrs by two-fold serial dilution method; type: functional; settings: KCTC 1924, 24 h; procedure, shortened: as §3
[9] = system: Pseudomonas aeruginosa; test: Antibacterial activity against Pseudomonas aeruginosa 2742 after 24 hrs by two-fold serial dilution method; type: functional; settings: Pseudomonas aeruginosa, 2742, 24 h; procedure, shortened: as §3
[10] = system: Staphylococcus aureus; test: Bactericidal activity against Staphylococcus aureus RN4220 after 24 hrs by agar plate method; type: functional; settings: RN4220, 24 h
Procedure, shortened: (§4)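 Samples of 5 µL from MIC wells with no visible growth were plated onto fresh Mueller-Hinton agar and incubated a further 24 h at 37 °C. MBC is the lowest concentration giving no visible colony growth on the agar. Assays were run in triplicate.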

[11] = system: Staphylococcus aureus; test: Antibacterial activity against quinolone-resistant Staphylococcus aureus CCARM 3505 after 24 hrs by two-fold serial dilution method; type: functional; settings: CCARM 3505, 24 h; procedure, shortened: as §2
[12] = system: Escherichia coli; test: Antibacterial activity against Escherichia coli CCARM 1356 after 24 hrs by two-fold serial dilution method; type: functional; settings: CCARM 1356, 24 h; procedure, shortened: as §3
[13] = system: Salmonella typhimurium; test: Antibacterial activity against Salmonella typhimurium 2421 after 24 hrs by two-fold serial dilution method; type: functional, Salmonella enterica subsp. enterica serovar Typhimurium; settings: Salmonella enterica, 2421, 24 h; procedure, shortened: as §3
[14] = system: Staphylococcus aureus; test: Antibacterial activity against quinolone-resistant Staphylococcus aureus CCARM 3519 after 24 hrs by two-fold serial dilution method; type: functional; settings: CCARM 3519, 24 h; procedure, shortened: as §2
[15] = system: Escherichia coli; test: Bactericidal activity against Escherichia coli KCTC 1924 after 24 hrs by agar plate method; type: functional; settings: KCTC 1924, 24 h; procedure, shortened: as §4
[16] = system: Staphylococcus aureus; test: Antibacterial activity against Staphylococcus aureus KCTC 209 after 24 hrs by two-fold serial dilution method; type: functional; settings: KCTC 209, 24 h; procedure, shortened: as §3
[17] = system: Staphylococcus aureus; test: Antibacterial activity against Staphylococcus aureus KCTC 503 after 24 hrs by two-fold serial dilution method; type: functional; settings: KCTC 503, 24 h; procedure, shortened: as §3
[18] = system: Staphylococcus aureus; test: Bactericidal activity against methicillin-resistant Staphylococcus aureus CCARM 3506 after 24 hrs by agar plate method; type: functional; settings: CCARM 3506, 24 h
Procedure, shortened: (§5)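 5 µL from each well without visible growth plated on fresh Mueller-Hinton agar, then 37 °C for a further 24 h. MBC is the lowest concentration giving no visible colonies. Run in triplicate.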

[19] = system: Staphylococcus aureus; test: Bactericidal activity against quinolone-resistant Staphylococcus aureus CCARM 3519 after 24 hrs by agar plate method; type: functional; settings: CCARM 3519, 24 h; procedure, shortened: as §5
[20] = system: Streptococcus mutans; test: Bactericidal activity against Streptococcus mutans 3065 after 24 hrs by agar plate method; type: functional; settings: Streptococcus mutans, 3065, 24 h; procedure, shortened: as §4
[21] = system: Staphylococcus aureus; test: Bactericidal activity against methicillin-resistant Staphylococcus aureus CCARM 3167 after 24 hrs by agar plate method; type: functional; settings: CCARM 3167, 24 h; procedure, shortened: as §5
[22] = system: Staphylococcus aureus; test: Bactericidal activity against Staphylococcus aureus KCTC 503 after 24 hrs by agar plate method; type: functional; settings: KCTC 503, 24 h; procedure, shortened: as §5
[23] = system: Staphylococcus aureus; test: Ratio of MBC to MIC for Staphylococcus aureus KCTC 503; type: functional; procedure, shortened: as §1
[24] = system: Staphylococcus aureus; test: Bactericidal activity against quinolone-resistant Staphylococcus aureus CCARM 3505 after 24 hrs by agar plate method; type: functional; settings: CCARM 3505, 24 h; procedure, shortened: as §5
[25] = system: Staphylococcus aureus subsp. aureus RN4220; test: Ratio of MBC to MIC for Staphylococcus aureus RN4220; type: functional; procedure, shortened: as §1

SMILES | MIC [1] [µg/mL] | MIC [3] [µg/mL] | MIC [4] [µg/mL] | MIC [5] [µg/mL] | MIC [6] [µg/mL] | MIC [7] [µg/mL] | MIC [8] [µg/mL] | MIC [9] [µg/mL] | MBC [10] [µg/mL] | MIC [11] [µg/mL] | MIC [12] [µg/mL] | MIC [13] [µg/mL] | MIC [14] [µg/mL] | MIC [16] [µg/mL] | MIC [17] [µg/mL] | MBC [18] [µg/mL] | MBC [19] [µg/mL] | MBC [20] [µg/mL] | MBC [21] [µg/mL] | MBC [22] [µg/mL] | also measured
O=C(O)CN1C(=O)/C(=C/c2ccc(/C=N/n3c(-c4ccccc4Cl)n[nH]c3=S)cc2)SC1=S | > 64 | 64 (≈ 124 µM) | > 64 | > 64 | > 128 | > 64 | 64 (≈ 124 µM) | > 128 | 256 (≈ 496 µM) | > 64 | > 128 | > 128 | > 64 | > 64 | > 64 | – | – | – | – | – | Ratio [2]: <=4; MBC [15]: 128 µg/mL (≈ 248 µM)
Cc1ccccc1-c1n[nH]c(=S)n1/N=C/c1ccc(/C=C2\SC(=S)N([C@@H](Cc3ccccc3)C(=O)O)C2=O)cc1 | > 64 | 16 (≈ 27.3 µM) | 8 (≈ 13.7 µM) | 16 (≈ 27.3 µM) | > 128 | 16 (≈ 27.3 µM) | 64 (≈ 109 µM) | > 128 | 64 (≈ 109 µM) | 16 (≈ 27.3 µM) | > 128 | > 128 | 16 (≈ 27.3 µM) | > 64 | 16 (≈ 27.3 µM) | 64 (≈ 109 µM) | > 128 | 16 (≈ 27.3 µM) | 32 (≈ 54.6 µM) | 32 (≈ 54.6 µM) | Ratio [2]: <=4; MBC [15]: 64 µg/mL (≈ 109 µM); Ratio [23]: <=4; MBC [24]: 64 µg/mL (≈ 109 µM)
Cc1cccc(-c2n[nH]c(=S)n2/N=C/c2ccc(/C=C3\SC(=S)N([C@@H](Cc4ccccc4)C(=O)O)C3=O)cc2)c1 | > 64 | 32 (≈ 54.6 µM) | 64 (≈ 109 µM) | 16 (≈ 27.3 µM) | > 128 | 16 (≈ 27.3 µM) | > 128 | > 128 | 32 (≈ 54.6 µM) | 16 (≈ 27.3 µM) | > 128 | > 128 | 16 (≈ 27.3 µM) | > 64 | 64 (≈ 109 µM) | 64 (≈ 109 µM) | 128 (≈ 219 µM) | 256 (≈ 437 µM) | 128 (≈ 219 µM) | 128 (≈ 219 µM) | Ratio [23]: <=4; MBC [24]: 64 µg/mL (≈ 109 µM)
O=C(O)[C@H](Cc1ccccc1)N1C(=O)/C(=C/c2ccc(/C=N/n3c(-c4ccc(Cl)cc4)n[nH]c3=S)cc2)SC1=S | > 64 | 8 (≈ 13.2 µM) | 16 (≈ 26.4 µM) | 16 (≈ 26.4 µM) | > 128 | 8 (≈ 13.2 µM) | > 128 | > 128 | 16 (≈ 26.4 µM) | 16 (≈ 26.4 µM) | > 128 | > 128 | 16 (≈ 26.4 µM) | > 64 | 16 (≈ 26.4 µM) | 128 (≈ 211 µM) | 128 (≈ 211 µM) | 32 (≈ 52.8 µM) | 64 (≈ 106 µM) | 128 (≈ 211 µM) | Ratio [25]: 2; MBC [24]: 64 µg/mL (≈ 106 µM)
O=C(O)[C@H](Cc1ccccc1)N1C(=O)/C(=C/c2ccc(/C=N/n3c(-c4ccccc4Br)n[nH]c3=S)cc2)SC1=S | > 64 | 8 (≈ 12.3 µM) | 8 (≈ 12.3 µM) | 16 (≈ 24.6 µM) | > 128 | 8 (≈ 12.3 µM) | > 128 | > 128 | 16 (≈ 24.6 µM) | 8 (≈ 12.3 µM) | > 128 | > 128 | 8 (≈ 12.3 µM) | > 64 | 8 (≈ 12.3 µM) | 32 (≈ 49.2 µM) | 32 (≈ 49.2 µM) | 32 (≈ 49.2 µM) | 16 (≈ 24.6 µM) | 8 (≈ 12.3 µM) | Ratio [25]: 2; Ratio [23]: <=4; MBC [24]: 32 µg/mL (≈ 49.2 µM)

— ChEMBL document CHEMBL3596093, “Synthesis and antimicrobial evaluation of 5-aryl-1,2,4-triazole-3-thione derivatives containing a rhodanine moiety” (2015)
